Assay outcomes from PubChem.
Dynein transport: inhibitors of GR-EGFP nuclear translocation, primary screen, dynein cargo transport inhibitor project, imaging, high-content, 3617.4 mouse cells. test concentration mostly 20 µM; stimulated with dexamethasone, 1 µM; stronger effect = lower value. z-score, hits read low. 220,000 compounds, 0.47% hits. AID 1381, 2008;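 active = plate z-score of nuclear minus cytoplasmic receptor signal below a set negative limit, without overly bright fluorescence or cell loss, cut at about -3.5 in these data, passing the limit was not always enough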;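 also: z-score of nuclear minus cytoplasmic ring GR-EGFP intensity difference per well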
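Buffer or medium: tet-free medium with charcoal-stripped serum / Also added: dexamethasone agonist, 1.0 µM final, for 30 min / Timing: induction 48 h, compound 1 h, agonist 30 min / Measured by: high-content fluorescence imaging after fixation / Read-out: nuclear-to-cytoplasmic GR-EGFP distribution per well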
b-catenin transl: modulators of beta-catenin nuclear translocation, primary screen, imaging, HeLa cells, immunofluorescence, high-content; nuclear translocation activity, % at 5 µM; 190,000 compounds, 0.3% hits;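 active = nuclear translocation activity above 50% at 5 µM, with a well cell count of 50 or more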;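 also: per-cell ratio of nuclear to cytoplasmic median beta-catenin stain intensity; plate controls were DMSO negative control for no effect and GSK-3 inhibitor IX positive control for full effect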
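Test system: HeLa cells, endogenous beta-catenin; Compound: single 5 µM dose plus 0.02–20 µM confirmation series; Times: compound exposure 24 h at 37°C; Signal: fluorescence imaging of beta-catenin antibody stain plus DAPI; Read-out: % activation, nuclear-to-cytoplasmic median beta-catenin signal ratio per cell.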
HSV augment: enhancers of HSV replication in host cells, fold increase, host cell viability | HSV replication augmentation in cells | maximum fold increase | 220,000 compounds, 0.005% hits | AID 1956, 2009; in the data active = maximum fold increase above about 1.5; tested in PC3 cells
L major viab: Leishmania major promastigote growth inhibition, primary screen. Leishmania major promastigotes, resazurin fluorescence viability. inhibition, % at 10 µM. 200,000 compounds, 9% hits. AID 1063, 2008; in the data active = inhibition above about 50%;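 also: promastigotes grown with compound for 44 hours at 28 °C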
MT stabilizer: microtubule stabilizers in HeLa cells, primary screen, imaging, high-content imaging | 200,000 compounds, 0.83% hits | % tubulin-high responders, % at 10 µM | HeLa tubulin immunostaining HCS, 24 h; share of cells brighter than vehicle mean+2SD | AID 2205, 2009;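 active = plate Z-score above 3 for both tubulin-high and condensed-nucleus cell shares, with cell loss under 80%, at 10 µM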;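 also: anti alpha tubulin signal scored within the nucleus-defined area of each cell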
Numbers without * were called inactive; ! = repeats disagree. Only some compounds are listed: those with a hit (about 8.9% of all), similar ones and a draw of the others.

O=C1CCC(C(=O)N2CCCC(C(=O)c3ccc4c5c(cccc35)CC4)C2)=NN1 (centres undefined) was read as Dynein transport -0.036, b-catenin transl -1, HSV augment inactive, L major viab 1 and MT stabilizer 33*.
COC(=O)c1ccc(Nc2cc(C)nc(-c3ccccc3O)n2)cc1 was read as Dynein transport -0.47, HSV augment inactive, L major viab -5 and MT stabilizer 4.
`Cc1ccc(-c2cc(C(=O)N/N=C/c3c(C)nn(C)c3C)c3ccccc3n2)cc1C` gave Dynein transport 1.2, HSV augment inconclusive, L major viab 82* and MT stabilizer 2.
`Cc1cc(NC(=O)CCC(=O)N(c2ccccc2)C(C(=O)NC2CCCC2)c2ccccc2)no1` (centres undefined) gave Dynein transport -0.1, b-catenin transl 2, HSV augment inactive, L major viab 0 and MT stabilizer 2.
`Cc1ccc(/C=N/Nc2ccnc3cc(Cl)ccc23)c(C)c1` gave Dynein transport 0.24, b-catenin transl -2, HSV augment inactive, L major viab 100* and MT stabilizer 14.
COc1cc(C2C(C#N)=C(N)N(Nc3ccccc3)C3=C2C(=O)CC(C)(C)C3)ccc1OCc1ccccc1 (centres undefined) was read as Dynein transport -1, b-catenin transl 6, HSV augment inactive, L major viab 100* and MT stabilizer 3.
For CCc1ccc(NC(=O)Cc2cn(C)c3ccccc23)cc1 the results were Dynein transport -0.9, HSV augment inactive, L major viab 6 and MT stabilizer 1.
O=C(NCC1CCCO1)c1onc(CSc2ccccc2F)c1C(=O)O (centres undefined) was read as Dynein transport -0.18, b-catenin transl -1, HSV augment inactive, L major viab -8 and MT stabilizer 2.
For COc1ccc(N2CCN(Cc3nc4scc(-c5cccs5)c4c(=O)[nH]3)CC2)cc1 the results were Dynein transport -0.15, b-catenin transl 0, HSV augment inactive, L major viab -10 and MT stabilizer 2.
COc1ccc(OCC(O)Cn2c(=N)n(CCN3CCOCC3)c3ccccc32)cc1 (centres undefined) was read as Dynein transport -0.54, b-catenin transl -4, HSV augment inactive, L major viab -5 and MT stabilizer 1.
Screening CCN1CCCC1CNC(=O)c1ccc(Sc2ccccc2Cl)c([N+](=O)[O-])c1 (centres undefined) returned Dynein transport 1, b-catenin transl 0, HSV augment inactive, L major viab 100* and MT stabilizer 3.
`N#CC1=C(N)N=C(SCc2cccc3ccccc23)C(C(N)=O)C12CCCCC2` (centres undefined) gave Dynein transport -0.68, HSV augment inactive, L major viab 100* and MT stabilizer 2.
`Cn1c2ccccc2c2cnn(CC(=O)N3CCCCC3)c(=O)c21` gave Dynein transport 0.21, b-catenin transl -1 and HSV augment inactive.
`COc1ccccc1N1CCN(Cc2nc(-c3ccc(F)cc3)oc2C)CC1` gave Dynein transport -0.12, b-catenin transl 0, HSV augment inactive, L major viab 16 and MT stabilizer 2.
COc1ccc(C(=O)Nc2ccc(N3CCCCC3)cc2)cc1Br was read as Dynein transport 0.14, b-catenin transl -2, HSV augment inactive, L major viab 52* and MT stabilizer 2.
For O=c1[nH]c(/C(Cl)=C/c2c(F)cccc2Cl)nc2cc(Cl)ccc12 the results were Dynein transport -1, b-catenin transl 0, HSV augment inactive, L major viab 79* and MT stabilizer 4.
`OC(COc1ccccc1CNCc1cccnc1)CN1CCc2ccccc2C1` (centres undefined) gave Dynein transport -0.67, b-catenin transl 0, HSV augment inactive, L major viab 9 and MT stabilizer 2.
Screening Cc1no[n+]([O-])c1COc1ccc(/C=N/n2nnnc2N)cc1 returned Dynein transport -0.61, b-catenin transl -2, HSV augment inactive, L major viab 57* and MT stabilizer 2.
For Cc1ccc(NC(=O)/C(C#N)=C/c2cn(CC(=O)NCc3ccco3)c3ccccc23)cc1C the results were Dynein transport 0.45, b-catenin transl 0, HSV augment inactive, L major viab -7 and MT stabilizer 3.
CC(C)Oc1ccc(/C=N/NC(=O)C2CCCN2S(=O)(=O)c2ccc(Cl)cc2)cc1 (centres undefined) was read as Dynein transport 0.82, b-catenin transl 0, HSV augment inactive, L major viab 60* and MT stabilizer 2.
For O=C(Nc1c(-c2ccccc2)nc2ccc(Cl)cn12)c1cccs1 the results were Dynein transport 0.65, b-catenin transl -2, HSV augment inactive, L major viab 79* and MT stabilizer 1.
`COc1ccc(-c2ncncc2-c2ccc(Cl)cc2)c(O)c1` gave Dynein transport -0.35, b-catenin transl -5 and HSV augment inactive.
For Cc1cc(C)cc(-n2nnc(C(=O)NCc3ccco3)c2N)c1 the results were Dynein transport -1.1, b-catenin transl 6, HSV augment inactive, L major viab -3 and MT stabilizer 1.
`CCNC(=S)N(Cc1cc2c(C)ccc(C)c2[nH]c1=O)C1CCCC1` gave Dynein transport -0.91, b-catenin transl 0, HSV augment inactive, L major viab 67* and MT stabilizer 3.
CCOc1ccc(C(=O)CCN2CCCCCC2)cc1 was read as Dynein transport 0.91, b-catenin transl 3, HSV augment inactive, L major viab 100* and MT stabilizer 1.
Screening CCOCCCN1CN(Cc2ccco2)CNC1=S returned Dynein transport 0.14, HSV augment inactive, L major viab -7 and MT stabilizer 3.
COc1cccc(C2=CC(c3cccc(OC)c3OC)n3nnnc3N2)c1 (centres undefined) was read as Dynein transport -0.37, b-catenin transl 0, HSV augment inactive, L major viab 79* and MT stabilizer 23*.
For COCCn1c(SCC(=O)Nc2ccccc2C)nc2c(oc3ccccc32)c1=O the results were Dynein transport 0.1, b-catenin transl -1, HSV augment inactive, L major viab 0 and MT stabilizer 3.
Screening COc1ccccc1N1CCN(c2cc(=O)n(Cc3ccc(F)cc3)c(=O)[nH]2)CC1 returned Dynein transport -0.89, b-catenin transl 1, HSV augment inactive, L major viab -6 and MT stabilizer 22*.
Screening CCOc1ccc2c(c1)-c1c(ssc1=S)C(C)(C)N2C(=O)CSC1=NCCS1 returned Dynein transport -1.2, b-catenin transl 1, HSV augment inactive, L major viab 96* and MT stabilizer 3.
